The results in this text go back to ChEMBL document CHEMBL1144203, “Synthesis and antiviral evaluation of acyclic azanucleosides developed from sulfanilamide as a lead structure” (Bioorg Med Chem, 2008).

Active and inactive are the calls of the source. The calls are words filed in the database; no cut-off is given here.

Data set [1] can be described thus: Cytotoxicity against CRFK cells assessed as decrease in cell viability by MTS assay. The class given is cell-based, Felis catus. The conditions noted are these: cat. An outline of the steps: (§1)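 Uninfected host cells were exposed to compound. CC50 was taken as the concentration giving a 50% fall in cell viability, measured by a colorimetric formazan-based MTS assay.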
Background: Tetrazolium dyes change colour on reduction, which living cells bring about.

The next data set relates to MDCK. Nature of the data set: Cytotoxicity against MDCK cells assessed as decrease in cell viability upto 100 uM by MTS assay. The class given is cell-based, Canis lupus familiaris. Conditions: dog.
The test system of a further data set is HEL. Nature of the data set: Cytotoxicity against HEL cells assessed as decrease in cell viability upto 100 uM by MTS assay. The class given is cell-based. The conditions noted are these: human.
The subject of another data set is HeLa. The data set can be described thus: Cytotoxicity against human HeLa cells assessed as decrease in cell viability upto 100 uM by MTS assay. It counts as functional, cell-based. The essentials: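 Uninfected HeLa host cells were tested up to 100 μM. CC50 is the concentration causing a 50% drop in cell viability by colorimetric formazan-based MTS assay. Alternatively, MCC is the minimal concentration giving microscopically detectable alteration of normal cell morphology.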

In another data set the test system is Human respirovirus 3. Nature of the data set: Antiviral activity against Parainfluenza 3 virus infected in Vero cells assessed as inhibition of virus-induced cytopathic effect at 100 uM by MTS assay. It counts as functional, organism-based. The essentials: (§2)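 Vero cell monolayers were infected with the virus in cell-based CPE assays. EC50 is the concentration giving 50% inhibition of virus-induced cytopathic effect, scored visually or by MTS formazan colorimetric cell-viability read-out. The highest concentration tested was 100 μM for most compounds and lower for a few.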
(Damage to the host cells serves as the signal in cytopathic effect assays.)

Data set [2] concerns Mammalian orthoreovirus 1. Nature of the data set: Antiviral activity against Reovirus1 infected in Vero cells assessed as inhibition of virus-induced cytopathic effect at 100 uM by MTS assay. The class given is functional, organism-based. The essentials:
as §2

A further data set relates to Sindbis virus. The data set can be described thus: Antiviral activity against Sindbis virus infected in Vero cells assessed as inhibition of virus-induced cytopathic effect at 100 uM by MTS assay. The class given is functional, organism-based. An outline of the steps: as §2
The test system of the next data set is Feline coronavirus. The data set can be described thus: Antiviral activity against feline coronavirus infected in CRFK cells assessed as inhibition of virus-induced cytopathic effect at 100 uM by MTS assay. It counts as functional, organism-based.
The next data set concerns Felid alphaherpesvirus 1. The data set can be described thus: Antiviral activity against feline herpes virus infected in CRFK cells assessed as inhibition of virus-induced cytopathic effect at 100 uM by MTS assay. It counts as functional, organism-based.
The test system of a further data set is Human alphaherpesvirus 1. Nature of the data set: Antiviral activity against HSV1 virus infected in HEL cells assessed as inhibition of virus-induced cytopathic effect at 100 uM by MTS assay. The class given is functional, organism-based.
The next data set has as its system Human alphaherpesvirus 2. The data set can be described thus: Antiviral activity against HSV2 virus infected in HEL cells assessed as inhibition of virus-induced cytopathic effect at 100 uM by MTS assay. The class given is functional, organism-based.
The test system of data set [3] is Coxsackievirus B4. The data set can be described thus: Antiviral activity against Coxsackievirus B4 infected in HeLa cells assessed as inhibition of virus-induced cytopathic effect at 100 uM by MTS assay. It counts as functional, organism-based. An outline of the steps: (§3)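 HeLa cells were infected with the virus, and compounds were tested up to 100 μM. EC50 is the concentration that halves virus-induced cytopathic effect, read by visual CPE scoring or by MTS formazan colorimetric viability measurement.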

Data set [4] has as its system Respiratory syncytial virus. Nature of the data set: Antiviral activity against respiratory syncytial virus infected in HeLa cells assessed as inhibition of virus-induced cytopathic effect at 100 uM by MTS assay. It counts as functional, organism-based. The essentials:
as §3

Data set [5] concerns Coxsackievirus B4. The data set can be described thus: Antiviral activity against Coxsackievirus B4 infected in Vero cells assessed as inhibition of virus-induced cytopathic effect at 100 uM by MTS assay. It counts as functional, organism-based. An outline of the steps: as §2
Another data set has as its system Punta Toro virus. The data set can be described thus: Antiviral activity against Punta Toro virus infected in Vero cells assessed as inhibition of virus-induced cytopathic effect at 100 uM by MTS assay. It counts as functional, organism-based. An outline of the steps:
as §2

Data set [6] can be described thus: Cytotoxicity against CRFK cells assessed as decrease in cell viability upto 100 uM by MTS assay. It counts as cell-based, Felis catus. The conditions noted are these: cat.
Data set [7] is described as follows: Cytotoxicity against MDCK cells assessed as alteration in cell morphology by MTS assay. The class given is cell-based, Canis lupus familiaris. Conditions: dog. The essentials: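 Uninfected host cells were exposed to compound and examined under the microscope. MCC was the minimal compound concentration causing a microscopically detectable change in normal cell morphology.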

A short description of data set [8]: Cytotoxicity against MDCK cells assessed as decrease in cell viability by MTS assay. It counts as cell-based, Canis lupus familiaris. Conditions: dog. The essentials:
as §1

On to `CC(C)(C)C(=O)OCCN(Cn1ccc(=O)[nH]c1=O)S(=O)(=O)c1ccc([N+](=O)[O-])cc1`, for which, in data set [1], the CC50 (as a rule, the concentration at which the toxic effect on the cells reaches its halfway point) came out at 49 µM. Besides, the Activity entry with MDCK and in the data set on HEL was “Not Active” each time. Besides, the result (in the data set with HeLa; in the data set on Human respirovirus 3; in data set [2]; in the data set on Sindbis virus; with Feline coronavirus; in the data set on Felid alphaherpesvirus 1) was inactive. Also, the outcome (in the data set with Human alphaherpesvirus 1; in the data set on Human alphaherpesvirus 2; in the data set with Coxsackievirus B4 [3]; in [4]; in the data set with Coxsackievirus B4 [5]; in the data set on Punta Toro virus) was inactive.
With `Cc1cn(CN(CCOC(=O)C(C)(C)C)S(=O)(=O)c2ccc([N+](=O)[O-])cc2)c(=O)[nH]c1=O`, the CC50 in data set [1] came out at 53 µM. The Activity entry with MDCK and with HEL was “Not Active” each time. Moreover, the outcome (with HeLa; in the data set with Human respirovirus 3; in data set [2]; with Sindbis virus; with Feline coronavirus; in the data set on Felid alphaherpesvirus 1) was inactive. Besides, the outcome (in the data set with Human alphaherpesvirus 1; in the data set on Human alphaherpesvirus 2; in the data set with Coxsackievirus B4 [3]; in [4]; in the data set on Coxsackievirus B4 [5]; in the data set on Punta Toro virus) was inactive.
With `Cc1cn(CN(CCOC(=O)C(C)(C)C)S(=O)(=O)c2cccc([N+](=O)[O-])c2)c(=O)[nH]c1=O`, the Activity entry (in the data set on MDCK; in [6]; in the data set with HEL) was “Not Active” in each case. The result (with HeLa; in the data set on Human respirovirus 3; in data set [2]; in the data set with Sindbis virus; in the data set with Feline coronavirus; with Felid alphaherpesvirus 1) was inactive. Also, the result (with Human alphaherpesvirus 1; in the data set with Human alphaherpesvirus 2; with Coxsackievirus B4 [3]; in [4]; with Coxsackievirus B4 [5]; in the data set with Punta Toro virus) was inactive.
For `CCOC(=O)C1=C[C@@H](OC(CC)CC)[C@H](NC(C)=O)[C@@H](N)C1` [OSELTAMIVIR], the MCC in [7] is greater than 100 µM. Moreover, the CC50 in [8] is greater than 100 µM.
In the case of `CC(=O)Nc1ccc(S(=O)(=O)N(CCOC(=O)C(C)(C)C)Cn2cc(F)c(=O)[nH]c2=O)cc1`, the Activity result (with MDCK; in data set [6]; in the data set with HEL) was “Not Active” throughout. The outcome (with HeLa; in the data set with Human respirovirus 3; in data set [2]; in the data set on Sindbis virus; in the data set with Feline coronavirus; in the data set with Felid alphaherpesvirus 1) was inactive. In addition, the outcome (with Human alphaherpesvirus 1; in the data set with Human alphaherpesvirus 2; with Coxsackievirus B4 [3]; in data set [4]; with Coxsackievirus B4 [5]; in the data set with Punta Toro virus) was inactive.
In the case of `CC(C)(C)C(=O)OCCN(Cn1ccc(=O)[nH]c1=O)S(=O)(=O)c1cccc(N)c1`, the Activity result (in the data set with MDCK; in [6]; in the data set on HEL) was “Not Active” throughout. The result (in the data set with HeLa; in the data set on Human respirovirus 3; in data set [2]; in the data set with Sindbis virus; in the data set with Feline coronavirus; in the data set with Felid alphaherpesvirus 1) was inactive. Further, the result (with Human alphaherpesvirus 1; with Human alphaherpesvirus 2; in the data set with Coxsackievirus B4 [3]; in data set [4]; in the data set on Coxsackievirus B4 [5]; with Punta Toro virus) was inactive.
As for `CC(=O)Nc1ccc(S(=O)(=O)N(CCO)Cn2cc(C)c(=O)[nH]c2=O)cc1`, the Activity result (with MDCK; in data set [6]; with HEL) was “Not Active” each time. The result (in the data set on HeLa; in the data set with Human respirovirus 3; in [2]; with Sindbis virus; in the data set with Feline coronavirus; in the data set with Felid alphaherpesvirus 1) was inactive. For the same compound, the result (with Human alphaherpesvirus 1; in the data set on Human alphaherpesvirus 2; in the data set on Coxsackievirus B4 [3]; in data set [4]; in the data set with Coxsackievirus B4 [5]; in the data set with Punta Toro virus) was inactive.
Turning to `CC(C)(C)C(=O)OCCN(Cn1cc(F)c(=O)[nH]c1=O)S(=O)(=O)c1ccccc1N`, the Activity result (in the data set on MDCK; in [6]; in the data set with HEL) was “Not Active” in each case. Moreover, the result (with HeLa; with Human respirovirus 3; in data set [2]; in the data set with Sindbis virus; in the data set with Feline coronavirus; with Felid alphaherpesvirus 1) was inactive. Besides, the result (with Human alphaherpesvirus 1; in the data set with Human alphaherpesvirus 2; with Coxsackievirus B4 [3]; in data set [4]; in the data set on Coxsackievirus B4 [5]; in the data set on Punta Toro virus) was inactive.
Turning to `CC(N)C12CC3CC(CC(C3)C1)C2` (stereo unspecified) [RIMANTADINE], in data set [7], the MCC was greater than 100 µM. The CC50 in data set [8] was greater than 100 µM.
For `CC(C)(C)C(=O)OCCN(Cn1ccc(=O)[nH]c1=O)S(=O)(=O)c1ccccc1N`, the Activity result (in the data set on MDCK; in [6]; with HEL) was “Not Active” in each case. Moreover, the outcome (in the data set on HeLa; in the data set with Human respirovirus 3; in data set [2]; in the data set on Sindbis virus; with Feline coronavirus; in the data set with Felid alphaherpesvirus 1) was inactive. Also, the outcome (in the data set on Human alphaherpesvirus 1; in the data set with Human alphaherpesvirus 2; in the data set on Coxsackievirus B4 [3]; in data set [4]; in the data set with Coxsackievirus B4 [5]; in the data set on Punta Toro virus) was inactive.
Take `NC12CC3CC(CC(C3)C1)C2` [AMANTADINE]: the MCC in data set [7] is greater than 100 µM. For the same compound, the cytotoxic concentration (CC50) in [8] is greater than 100 µM.
Take `Cc1cn(CN(CCOC(=O)C(C)(C)C)S(=O)(=O)c2cccc(N)c2)c(=O)[nH]c1=O`: the Activity result (in the data set with MDCK; in [6]; with HEL) was “Not Active” in each case. The outcome (with HeLa; in the data set on Human respirovirus 3; in data set [2]; in the data set with Sindbis virus; in the data set on Feline coronavirus; in the data set on Felid alphaherpesvirus 1) was inactive. In addition, the result (in the data set with Human alphaherpesvirus 1; in the data set on Human alphaherpesvirus 2; with Coxsackievirus B4 [3]; in data set [4]; in the data set on Coxsackievirus B4 [5]; with Punta Toro virus) was inactive.
